In ChEMBL document CHEMBL3621107, “Ring fusion strategy for synthesis and lead optimization of sulfur-substituted anthra[1,2-c][1,2,5]thiadiazole-6,11-dione derivatives as promising scaffold of antitumor agents” (Eur J Med Chem, 2015):

Key:
Assay type in all cases: functional
[1] = tested on: HL-60(TB); assay: Cytotoxicity against human HL-60(TB) cells after 48 hrs by SRB assay; settings: HL-60, 48 h
Method in brief: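 NCI Developmental Therapeutics Program 60-cell-line screen, second stage: cells exposed to five concentrations (0.01, 0.1, 1, 10 and 100 μM). Growth is plotted against log10 concentration for each line, and GI50, TGI and LC50 are read from the dose-response curves.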

[2] = tested on: MOLT-4; assay: Cytotoxicity against human MOLT4 cells after 48 hrs by SRB assay; settings: MOLT-4, 48 h
Method in brief: (§1)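 Second-stage NCI-60 panel run by the NCI Developmental Therapeutics Program, covering nine tumour subpanels. Five concentrations were tested: 0.01, 0.1, 1, 10 and 100 μM. Percentage growth at each level was plotted against log10 drug concentration. GI50, TGI and LC50 were read from these dose-response curves. Subpanel MID values were divided into the full-panel MID to give selectivity ratios.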

[3] = tested on: RPMI-8226; assay: Cytotoxicity against human RPMI8226 cells after 48 hrs by SRB assay; settings: RPMI-8226, 48 h; method in brief: as §1
[4] = tested on: HOP-92; assay: Cytotoxicity against human HOP92 cells after 48 hrs by SRB assay; settings: HOP-92, 48 h
Method in brief: (§2)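 NCI-60 human tumour cell panel screen, second stage, run by the NCI Developmental Therapeutics Program. Compounds were tested at five concentrations (0.01, 0.1, 1, 10 and 100 μM). Percentage growth was plotted against log10 concentration for each cell line. GI50, TGI and LC50 were taken from these dose-response curves.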

[5] = tested on: NCI-H322M; assay: Cytotoxicity against human NCI-H322M cells after 48 hrs by SRB assay; method in brief: as §1
[6] = tested on: COLO 205; assay: Cytotoxicity against human COLO205 cells after 48 hrs by SRB assay; settings: COLO 205, 48 h; method in brief: as §2
[7] = tested on: HCT-116; assay: Cytotoxicity against human HCT116 cells after 48 hrs by SRB assay; settings: HCT-116, 48 h; for CC50: read-out: LC50 (the source's name); method in brief: as §2
[8] = tested on: HT-29; assay: Cytotoxicity against human HT-29 cells after 48 hrs by SRB assay; settings: HT-29, 48 h; method in brief: as §2
[9] = tested on: SF-295; assay: Cytotoxicity against human SF295 cells after 48 hrs by SRB assay; settings: SF-295, 48 h; method in brief: as §1
[10] = tested on: SF-539; assay: Cytotoxicity against human SF539 cells after 48 hrs by SRB assay; settings: SF-539, 48 h; method in brief: as §1
[11] = tested on: SNB-19; assay: Cytotoxicity against human SNB19 cells after 48 hrs by SRB assay; settings: SNB-19, 48 h; method in brief: as §1
[12] = tested on: MDA-MB-435; assay: Cytotoxicity against human MDA-MB-435 cells after 48 hrs by SRB assay; settings: MDA-MB-435, 48 h; method in brief: as §1
[13] = tested on: SK-MEL-2; assay: Cytotoxicity against human SK-MEL-2 cells after 48 hrs by SRB assay; settings: SK-MEL-2, 48 h; method in brief: as §1
[14] = tested on: SK-MEL-28; assay: Cytotoxicity against human SK-MEL-28 cells after 48 hrs by SRB assay; settings: SK-MEL-28, 48 h; for CC50: read-out: LC50 (the source's name); method in brief: as §1
[15] = tested on: IGROV-1; assay: Cytotoxicity against human IGROV1 cells after 48 hrs by SRB assay; settings: IGROV-1, 48 h; method in brief: as §2
[16] = tested on: OVCAR-3; assay: Cytotoxicity against human OVCAR3 cells after 48 hrs by SRB assay; settings: OVCAR-3, 48 h; for CC50: read-out: LC50 (the source's name); method in brief: as §1
[17] = tested on: OVCAR-4; assay: Cytotoxicity against human OVCAR4 cells after 48 hrs by SRB assay; settings: OVCAR-4, 48 h; method in brief: as §1
[18] = tested on: NCI/ADR-RES; assay: Cytotoxicity against human NCI/ADR-RES cells after 48 hrs by SRB assay; method in brief: as §1
[19] = tested on: SK-OV-3; assay: Cytotoxicity against human SKOV3 cells after 48 hrs by SRB assay; settings: SK-OV-3, 48 h; method in brief: as §1
[20] = tested on: 786-0; assay: Cytotoxicity against human 786-0 cells after 48 hrs by SRB assay; settings: 786-0, 48 h; method in brief: as §2
[21] = tested on: CAKI-1; assay: Cytotoxicity against human Caki1 cells after 48 hrs by SRB assay; settings: CAKI-1, 48 h; method in brief: as §2
[22] = tested on: TK-10; assay: Cytotoxicity against human TK10 cells after 48 hrs by SRB assay; settings: TK-10, 48 h
Method in brief: (§3)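 NCI-60 five-dose study run by NCI DTP at 0.01, 0.1, 1, 10 and 100 µM. Percentage growth at each level was plotted against log10 concentration for each line, and GI50, TGI and LC50 were read from the dose-response curves.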

[23] = tested on: PC-3; assay: Cytotoxicity against human PC3 cells after 48 hrs by SRB assay; settings: PC-3, 48 h; method in brief: as §1
[24] = tested on: T47D; assay: Cytotoxicity against human T47D cells after 48 hrs by SRB assay; method in brief: as §3
[25] = Cytotoxicity against human CNS cancer cells assessed as growth inhibition after 48 hrs by SRB assay; settings: Cancer cell lines
Method in brief: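 NCI-60 five-dose data (0.01–100 μM) were grouped by tumour subpanel. A subpanel mean (MID) of GI50 was computed for the CNS cancer lines. A selectivity ratio was obtained as full-panel MID divided by subpanel MID: 3–6 counts as moderate, >6 as high.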

[26] = Cytotoxicity against human melanoma cells assessed as growth inhibition after 48 hrs by SRB assay; settings: Melanoma cell
Method in brief: (§4)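 Values come from the NCI-60 five-dose panel (0.01–100 µM). The subpanel MID is the mean GI50 over the lines of that tumour subpanel. The selectivity ratio is the full-panel MID divided by the subpanel MID; 3–6 is rated moderate and >6 high.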

[27] = Cytotoxicity against human ovarian cancer cells assessed as growth inhibition after 48 hrs by SRB assay; settings: Cancer cell lines; method in brief: as §4

`O=C1c2ccccc2C(=O)c2c1cc(Sc1ccc(F)cc1F)c1nsnc21` gave a GI50 [1] of 2.68 µM, an LC50 [1] greater than 100 µM and a TGI [1] of 7.7 µM. It also gave a GI50 [2] of 1.11 µM, an LC50 [2] greater than 100 µM and a TGI [2] of 5.46 µM. The GI50 [3] was 2.2 µM, the LC50 [3] was 63.9 µM and the TGI [3] was 8.08 µM. The GI50 [4] was 2.03 µM, the LC50 (concentration giving 50% net cell kill) [4] was 16.3 µM and the TGI [4] was 5.01 µM. The GI50 [5] was 96.5 µM, the LC50 (concentration causing 50% net cell kill) [5] was greater than 100 µM and the TGI [5] was greater than 100 µM. For the same compound, the GI50 [6] was 13.7 µM, the LC50 [6] was 56.2 µM and the TGI [6] was 27.7 µM. It also gave a GI50 [7] of 1.55 µM, a TGI [7] of 3.22 µM and a CC50 [7] of 6.69 µM. For the same compound, the GI50 [8] was 8.72 µM, the LC50 [8] was greater than 100 µM and the TGI [8] was 36.3 µM. It also gave a GI50 [9] of 9 µM, an LC50 [9] greater than 100 µM and a TGI [9] of 44.2 µM. It also gave a GI50 [10] of 2.08 µM, an LC50 [10] of 8.63 µM and a TGI [10] of 4.24 µM. The GI50 [11] was 13.9 µM, the LC50 [11] was 68.6 µM and the TGI [11] was 30.9 µM. It also gave a GI50 [12] of 1.94 µM, an LC50 [12] of 7.07 µM and a TGI [12] of 3.7 µM. For the same compound, the GI50 [13] was 2.34 µM, the LC50 [13] was 9.41 µM and the TGI [13] was 4.69 µM. It also gave a GI50 [14] of 1.87 µM, a TGI [14] of 3.81 µM and a CC50 [14] of 7.75 µM. For the same compound, the GI50 [15] was 2.93 µM, the LC50 [15] was 46.6 µM and the TGI [15] was 10.2 µM. It also gave a GI50 [16] of 1.82 µM, a TGI [16] of 3.44 µM and a CC50 [16] of 6.52 µM. The GI50 [17] was 0.34 µM, the LC50 [17] was 4.18 µM and the TGI [17] was 1.38 µM. For the same compound, the GI50 [18] was 1.74 µM, the LC50 (concentration killing 50% of cells) [18] was greater than 100 µM and the TGI [18] was 4.59 µM. It also gave a GI50 [19] of 2.34 µM, an LC50 [19] of 13 µM and a TGI [19] of 5.08 µM. For the same compound, the GI50 [20] was 1.85 µM, the LC50 (concentration killing 50% of cells) [20] was 6.75 µM and the TGI [20] was 3.53 µM. It also gave a GI50 [21] of 2.51 µM, an LC50 (concentration causing 50% net cell kill) [21] greater than 100 µM and a TGI [21] of 7.04 µM. The GI50 [22] was 5.07 µM, the LC50 (concentration killing 50% of cells) [22] was 38.6 µM and the TGI [22] was 14.1 µM. For the same compound, the GI50 [23] was 1.96 µM, the LC50 (concentration killing 50% of cells) [23] was 85.7 µM and the TGI [23] was 6.41 µM. For the same compound, the GI50 [24] was 0.86 µM, the LC50 (concentration killing 50% of cells) [24] was 7.02 µM and the TGI [24] was 2.57 µM. The GI50 [25] was 5.69 µM, the GI50 [26] was 2.12 µM and the GI50 [27] was 2.7 µM.

Compound `O=C1c2ccccc2C(=O)c2c1cc(Sc1ccccc1Br)c1nsnc21` has a GI50 [1] of 17.8 µM, an LC50 [1] greater than 50 µM and a TGI [1] greater than 50 µM. The GI50 [2] was 7.21 µM, the LC50 [2] was greater than 50 µM and the TGI [2] was 41.2 µM. It also gave a GI50 [3] of 11.3 µM, an LC50 [3] greater than 50 µM and a TGI [3] greater than 50 µM. For the same compound, the GI50 [4] was 18.4 µM, the LC50 (concentration giving 50% net cell kill) [4] was greater than 50 µM and the TGI [4] was greater than 50 µM. The GI50 [5] was greater than 50 µM, the LC50 (concentration causing 50% net cell kill) [5] was greater than 50 µM and the TGI [5] was greater than 50 µM. It also gave a GI50 [6] greater than 50 µM, an LC50 [6] greater than 50 µM and a TGI [6] greater than 50 µM. For the same compound, the GI50 [7] was 7.87 µM, the TGI [7] was 19.9 µM and the CC50 [7] was greater than 50 µM. It also gave a GI50 [8] greater than 50 µM, an LC50 [8] greater than 50 µM and a TGI [8] greater than 50 µM. The GI50 [9] was 40.6 µM, the LC50 [9] was greater than 50 µM and the TGI [9] was greater than 50 µM. The GI50 [10] was 10.3 µM, the LC50 [10] was 40.5 µM and the TGI [10] was 20.5 µM. For the same compound, the GI50 [11] was 32.2 µM, the LC50 [11] was greater than 50 µM and the TGI [11] was greater than 50 µM. The GI50 [12] was 9.23 µM, the LC50 [12] was 32.7 µM and the TGI [12] was 17.4 µM. For the same compound, the GI50 [13] was 13.8 µM, the LC50 [13] was greater than 50 µM and the TGI [13] was 34.1 µM. For the same compound, the GI50 [14] was 20.9 µM, the TGI [14] was greater than 50 µM and the CC50 [14] was greater than 50 µM. For the same compound, the GI50 [15] was 19.1 µM, the LC50 [15] was greater than 50 µM and the GI50 [16] was 10.2 µM. The TGI [16] was 22.8 µM, the CC50 [16] was greater than 50 µM and the GI50 [17] was 2.78 µM. The LC50 [17] was 30.1 µM, the TGI [17] was 10.1 µM and the GI50 [18] was 10.4 µM. It also gave an LC50 (concentration killing 50% of cells) [18] greater than 50 µM, a TGI [18] of 36.9 µM and a GI50 [19] of 21 µM. For the same compound, the LC50 [19] was greater than 50 µM, the TGI [19] was greater than 50 µM and the GI50 [20] was 11.2 µM. The LC50 (concentration killing 50% of cells) [20] was greater than 50 µM, the TGI [20] was 29.7 µM and the GI50 [21] was 17.2 µM. For the same compound, the LC50 (concentration causing 50% net cell kill) [21] was greater than 50 µM, the TGI [21] was greater than 50 µM and the GI50 [22] was 29.7 µM. The LC50 (concentration killing 50% of cells) [22] was greater than 50 µM, the TGI [22] was greater than 50 µM and the GI50 [23] was 14.8 µM. It also gave an LC50 (concentration killing 50% of cells) [23] greater than 50 µM, a TGI [23] greater than 50 µM and a GI50 [24] of 3.7 µM. It also gave an LC50 (concentration killing 50% of cells) [24] greater than 50 µM, a TGI [24] of 18.3 µM and a GI50 [25] of 21.8 µM. The GI50 [26] was 12.9 µM and the GI50 [27] was 11.2 µM.
